Test results reported in ChEMBL document CHEMBL4014320 (J Med Chem, 2017).

Columns and labels:
[1] = target: T1, Peroxisome proliferator-activated receptor gamma (Homo sapiens, UniProt P37231); assay: Agonist activity at human GAL4 fused PPARgamma-Hinge-LBD expressed in HEK293T cells after 18 hrs by luciferase reporter gene assay; assay type: cell-based, HEK-293T
T1 sequence (P37231 whole entry): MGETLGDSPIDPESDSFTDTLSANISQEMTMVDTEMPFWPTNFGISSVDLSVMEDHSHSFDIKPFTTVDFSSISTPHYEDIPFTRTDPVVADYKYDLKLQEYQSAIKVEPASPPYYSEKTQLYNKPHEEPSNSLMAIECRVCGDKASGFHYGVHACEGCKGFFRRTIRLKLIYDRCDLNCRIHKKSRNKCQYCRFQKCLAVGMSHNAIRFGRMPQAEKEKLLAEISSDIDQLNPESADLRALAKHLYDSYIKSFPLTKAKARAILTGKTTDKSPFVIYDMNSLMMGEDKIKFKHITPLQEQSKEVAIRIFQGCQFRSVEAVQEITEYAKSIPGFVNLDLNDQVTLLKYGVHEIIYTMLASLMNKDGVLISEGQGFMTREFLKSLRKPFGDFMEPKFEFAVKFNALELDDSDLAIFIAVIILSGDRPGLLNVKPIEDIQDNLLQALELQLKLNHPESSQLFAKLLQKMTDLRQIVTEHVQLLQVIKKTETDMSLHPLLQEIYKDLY
How it was run: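 HEK293T cells were co-transfected with human GAL4-PPARγ-hinge-LBD and a 5× multimerized UAS-luciferase reporter (4.5 μg each) and grown serum-free for 18 h at 37 °C under 5% CO2. After 18 h, luminescence was read. EC50 came from plotting fold change over DMSO; points were run in triplicate, with two biological replicates.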

[2] = target: T2, Peroxisome proliferator-activated receptor gamma (Homo sapiens) (UniProt P37231); assay: Agonist activity at human GAL4 fused PPARgamma-Hinge-LBD expressed in HEK293T cells after 18 hrs by luciferase reporter gene assay relative to rosiglitazone; assay type: cell-based; settings: HEK-293T
T2 sequence (whole entry): T1 sequence (P37231 whole entry)
How it was run: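 HEK293T cells carried transfected human GAL4-PPARγ-hinge-LBD and a 5× UAS-luciferase reporter. Maximal transcriptional output was normalized to rosiglitazone, taken as 100% transactivation. Points were run in triplicate, with two biological replicates.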

Rattus norvegicus = assay: Antidiabetic activity in Zucker fa/fa rat assessed as decrease in blood glucose levels at 0.3 mg/kg administered via oral gavage for 14 days by oral glucose tolerance test; assay type: functional; set-up: scale not given: the % may be the effect or the level left

Row | EC50 [1] [nM] | Activity [2] [%] | Structure (SMILES) | Activity (Rattus norvegicus) [%]
1 | 134 | 27 | O=S(=O)(Nc1cc(Cl)c(Oc2cnc3ccccc3c2)c(Cl)c1)c1ccc(Br)cc1Cl | 
2 | 151 | 11 | O=S(=O)(Nc1cc(Cl)c(Oc2cnc3ccccc3c2)c(Cl)c1)c1ccc(Br)cc1 | 
3 | 94 | 34 | O=S(=O)(Nc1cc(Cl)c(Oc2cnc3ccccc3c2)c(Cl)c1)c1ccc(Br)cc1C(F)(F)F | 
4 |  | 14 | O=S(=O)(Nc1cc(Cl)c(Oc2cnc3ccccc3c2)c(Cl)c1)c1cccs1 | 
5 | 131 | 10 | O=S(=O)(Nc1cc(Cl)c(Oc2cnc3ccccc3c2)c(Cl)c1)c1cc(F)c(Br)cc1F | 
6 | 600 | 29 | Cc1cc(S(=O)(=O)Nc2cc(Cl)c(Oc3cnc4ccccc4c3)c(Cl)c2)ccc1Br | 
7 | 5810 | 19 | O=S(=O)(Nc1cc(Cl)c(Oc2cnc3ccccc3c2)c(Cl)c1)c1ccccc1Cl | 
8 | 4290 | 23 | O=S(=O)(Nc1cc(Cl)c(Oc2cnc3ccccc3c2)c(Cl)c1)c1ccc2ccccc2c1 | 
9 |  |  | O=S(=O)(Nc1cc(Cl)c(Oc2cnc3ccccc3c2)c(Cl)c1)c1ccc(Cl)cc1Cl [INT131] | 30
10 | 2 | 13 | O=S(=O)(Nc1cc(Cl)c(Oc2cnc3ccccc3c2)c(Cl)c1)c1ccc(Br)cc1F | 
11 | 3310 | 14 | Cc1cc(C)c(S(=O)(=O)Nc2cc(Cl)c(Oc3cnc4ccccc4c3)c(Cl)c2)c(C)c1 | 
12 | 4 | 21 | O=S(=O)(Nc1cc(Cl)c(Oc2cnc3ccccc3c2)c(Cl)c1)c1ccc(Br)cc1OC(F)(F)F | 
13 | 957 | 18 | O=S(=O)(Nc1cc(Cl)c(Oc2cnc3ccccc3c2)c(Cl)c1)c1ccc(Br)c(C(F)(F)F)c1 | 
14 |  | 2 | COc1cccc(C(=O)Nc2cc(Cl)c(Oc3cnc4ccccc4c3)c(Cl)c2)c1 | 
15 | 169 | 9 | O=S(=O)(Nc1cc(Cl)c(Oc2cnc3ccccc3c2)c(Cl)c1)c1ccc(Br)c(F)c1 | 
